Results taken from ChEMBL document CHEMBL3612059, “Synthesis of 1,2-benzisoxazole tethered 1,2,3-triazoles that exhibit anticancer activity in acute myeloid leukemia cell lines by inhibiting histone deacetylases, and inducing p21 and tubulin acetylation” (Bioorg Med Chem, 2015).
Activity calls are given as the source filed them. The calls are words filed in the database; no cut-off is given here.

Assays:
[1] = tested on: MOLM-14; test: Cell cycle arrest in human MOLM14 cells assessed as accumulation at G2/M phase after 72 hrs by propidium iodide staining-based flow cytometric analysis; assay type: functional
Outline: (§1)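 Cells in RPMI with 10 % FBS at 37 °C, 5 % CO₂; treated up to 72 h, washed in cold PBS, fixed in -20 °C-precooled 70 % ethanol at 4 °C. Stained with 50 µg/ml PI, 1 % Triton X-100 and 20 µg/ml RNase A in PBS, 30 min, 37 °C, dark. Cell-cycle phases read by flow cytometry; three independent experiments, mean ± SD.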

[2] = tested on: MV4-11; test: Induction of apoptosis in human MV4-11 cells assessed as late apoptotic cells at 10 uM after 72 hrs by Annexin V-FITC/propidium iodide staining-based flow cytometric analysis (reference value: 2%); assay type: functional
Outline: (§2)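 100,000 cells per well treated with 2.5, 5.0 or 10 μM for 72 h. Washed in ice-cold Ca/Mg-free PBS, resuspended in 100 μl binding buffer, stained with 5 μl PI plus 3 μl annexin V-FITC for 15 min in the dark, then read immediately by flow cytometry. Quadrants scored as live, early apoptotic, late apoptotic and necrotic.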

[3] = tested on: MV4-11; test: Induction of apoptosis in human MV4-11 cells assessed as necrotic cells at 2.5 uM after 72 hrs by Annexin V-FITC/propidium iodide staining-based flow cytometric analysis relative to control; assay type: functional
Outline: (§3)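 MV4-11 cells (RPMI, 10 % FBS, 37 °C, 5 % CO2), 100,000 per well, exposed to PTB at 2.5, 5.0 or 10 μM for 72 h. Washed in ice-cold Ca/Mg-free PBS, stained with annexin V-FITC and PI in 1X binding buffer for 15 min in the dark, then read at once by flow cytometry. Necrotic cells are the annexin-negative/PI-positive quadrant.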

[4] = tested on: MV4-11; test: Induction of apoptosis in human MV4-11 cells assessed as early apoptotic cells at 5 uM after 72 hrs by Annexin V-FITC/propidium iodide staining-based flow cytometric analysis (reference value: 7%); assay type: functional; outline: as §2
[5] = target: T1, Protein deacetylase HDAC6 (Homo sapiens) (UniProt Q9UBN7); test: Inhibition of HDAC6 in human MOLM14 cells assessed as increase in acetylation of tubulin at lysine 40 by Western blot analysis; assay type: cell-based; details: MOLM-14
T1 sequence (whole entry): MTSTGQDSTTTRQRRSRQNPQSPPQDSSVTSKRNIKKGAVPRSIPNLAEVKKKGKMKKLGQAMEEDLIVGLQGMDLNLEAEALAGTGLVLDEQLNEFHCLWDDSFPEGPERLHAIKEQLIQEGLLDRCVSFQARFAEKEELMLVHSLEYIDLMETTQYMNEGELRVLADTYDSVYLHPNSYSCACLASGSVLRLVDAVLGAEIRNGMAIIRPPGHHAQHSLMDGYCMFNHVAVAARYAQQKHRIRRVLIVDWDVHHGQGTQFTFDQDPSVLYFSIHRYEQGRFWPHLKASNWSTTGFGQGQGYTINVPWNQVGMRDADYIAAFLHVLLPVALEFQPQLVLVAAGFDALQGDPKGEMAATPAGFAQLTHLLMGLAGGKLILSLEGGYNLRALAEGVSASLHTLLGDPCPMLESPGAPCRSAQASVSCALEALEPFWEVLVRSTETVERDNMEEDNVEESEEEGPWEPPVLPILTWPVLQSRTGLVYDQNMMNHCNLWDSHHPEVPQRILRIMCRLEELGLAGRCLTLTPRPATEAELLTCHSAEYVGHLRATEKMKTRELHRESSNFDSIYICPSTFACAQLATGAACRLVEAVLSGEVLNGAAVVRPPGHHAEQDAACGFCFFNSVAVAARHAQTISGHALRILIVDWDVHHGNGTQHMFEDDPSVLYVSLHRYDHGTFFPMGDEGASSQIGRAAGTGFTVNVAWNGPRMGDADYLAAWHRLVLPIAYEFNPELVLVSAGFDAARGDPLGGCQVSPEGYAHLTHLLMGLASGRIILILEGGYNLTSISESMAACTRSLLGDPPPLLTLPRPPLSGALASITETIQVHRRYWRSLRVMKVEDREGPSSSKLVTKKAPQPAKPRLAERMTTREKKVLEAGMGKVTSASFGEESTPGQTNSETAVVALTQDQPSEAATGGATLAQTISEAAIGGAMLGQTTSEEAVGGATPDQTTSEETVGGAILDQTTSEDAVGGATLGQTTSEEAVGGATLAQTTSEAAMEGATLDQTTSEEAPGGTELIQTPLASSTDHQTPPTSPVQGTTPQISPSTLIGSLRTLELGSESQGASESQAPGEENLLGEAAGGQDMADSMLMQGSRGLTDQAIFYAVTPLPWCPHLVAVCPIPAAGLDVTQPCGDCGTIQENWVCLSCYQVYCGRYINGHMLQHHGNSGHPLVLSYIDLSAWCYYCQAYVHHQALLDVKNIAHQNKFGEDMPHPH

[6] = tested on: MV4-11; test: Cytotoxicity against human MV4-11 cells assessed as cell viability after 24 to 96 hrs by MTT assay; assay type: functional, cell-based
Outline: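 AML cells kept in RPMI with 10 % FBS and 1 % penicillin-streptomycin at 37 °C, 5 % CO₂, mycoplasma-screened. Seeded at 8,000 cells/well across a range of concentrations and read at several times up to 96 h. MTT added to 0.5 mg/ml final for 3 h at 37 °C, formazan dissolved in SDS-HCl, absorbance read at 570 nm. IC50 taken from the dose-response curves.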

[7] = tested on: MV4-11; test: Induction of apoptosis in human MV4-11 cells assessed as necrotic cells at 5 uM after 72 hrs by Annexin V-FITC/propidium iodide staining-based flow cytometric analysis relative to control; assay type: functional; outline: as §3
[8] = tested on: MV4-11; test: Induction of apoptosis in human MV4-11 cells after 72 hrs by Annexin V-FITC/propidium iodide staining-based flow cytometric analysis; assay type: functional, cell-based; outline: as §2
[9] = tested on: MOLM-14; test: Cell cycle arrest in human MOLM14 cells assessed as accumulation at sub-G1 phase after 72 hrs by propidium iodide staining-based flow cytometric analysis; assay type: functional; outline: as §1
[10] = tested on: MV4-11; test: Cytotoxicity against human MV4-11 cells assessed as cell viability after 72 hrs by MTT assay; assay type: functional, cell-based; details: MV4-11, 72 h
Outline: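 MV4-11 cells, 8,000/well, exposed for 72 h to […]. MTT added to 0.5 mg/ml final for 3 h at 37 °C, SDS-HCl solubilization, A570 read. Percent inhibition normalized to diluent controls. Three independent experiments in quadruplicate, mean ± SD.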

[11] = tested on: MOLM-14; test: Induction of apoptosis in human MOLM14 cells assessed as late apoptotic cells at 5 uM after 72 hrs by Annexin V-FITC/propidium iodide staining-based flow cytometric analysis (reference value: 2%); assay type: functional; outline: as §2
[12] = tested on: MOLM-14; test: Induction of apoptosis in human MOLM14 cells after 72 hrs by Annexin V-FITC/propidium iodide staining-based flow cytometric analysis; assay type: functional, cell-based; outline: as §2
[13] = Cytotoxicity against C57BL/6 mouse bone marrow cells assessed as cell viability at 5 to 10 uM measured up to 72 hrs by MTT assay; assay type: cell-based
Outline: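 Total bone marrow from C57BL/6 mice cultured in IMDM with 20 % FBS, 10 ng/ml mouse IL-3, 10 ng/ml IL-6 and 50 ng/ml SCF. Exposed to 5 or 10 μM for up to 72 h. MTT added to 0.5 mg/ml for 3 h at 37 °C, formazan dissolved in SDS-HCl, A570 read. Three independent experiments, quadruplicate wells, mean ± SD.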

c1ccc(Oc2ccc(-c3cn(-c4noc5ccccc45)nn3)cc2)cc1
Activity [1]: Active | Activity [2]: 26% | Activity [3]: 2% | Activity [4]: 16% | inhibition [5]: Active | Activity [6]: Dose-dependent effect | Activity [7]: 3% | Activity [8]: Dose-dependent effect | Activity [9]: Active | IC50 [10]: 2 µM | Activity [11]: 28% | Activity [12]: Dose-dependent effect | Activity [13]: Non-toxic
